Source: PubChem
TRPC6 inh – blocks the mouse TRPC6 cation channel | B-score at 10 µM | actives 1.1% (n = 310,000) | HEK293-TRPC6, membrane potential dye, ACh-evoked depolarization; active compounds read low;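 active = B-score under library mean minus 3 SD, initial fluorescence not abnormally high, positive integrated signal ratio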;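 also: B-score derived from integrated fluorescence ratio over the kinetic read; more negative B-score means stronger inhibition of depolarization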
TRPC4 act – opens the mouse TRPC4 cation channel; actives 0.49% (n = 310,000); Q9QUQ5; B-score at 10 µM; AID 2237; HEK293 TRPC4beta/mu-opioid, Fluo4 calcium fluorescence; active compounds read high;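 active = B-score above 5 SD of library B-scores, and initial fluorescence ratio not above library mean plus 5 SD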;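 also: positive B-score marks a calcium rise read as TRPC4 activation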
Target sequence (Q9QUQ5 whole entry, looked up): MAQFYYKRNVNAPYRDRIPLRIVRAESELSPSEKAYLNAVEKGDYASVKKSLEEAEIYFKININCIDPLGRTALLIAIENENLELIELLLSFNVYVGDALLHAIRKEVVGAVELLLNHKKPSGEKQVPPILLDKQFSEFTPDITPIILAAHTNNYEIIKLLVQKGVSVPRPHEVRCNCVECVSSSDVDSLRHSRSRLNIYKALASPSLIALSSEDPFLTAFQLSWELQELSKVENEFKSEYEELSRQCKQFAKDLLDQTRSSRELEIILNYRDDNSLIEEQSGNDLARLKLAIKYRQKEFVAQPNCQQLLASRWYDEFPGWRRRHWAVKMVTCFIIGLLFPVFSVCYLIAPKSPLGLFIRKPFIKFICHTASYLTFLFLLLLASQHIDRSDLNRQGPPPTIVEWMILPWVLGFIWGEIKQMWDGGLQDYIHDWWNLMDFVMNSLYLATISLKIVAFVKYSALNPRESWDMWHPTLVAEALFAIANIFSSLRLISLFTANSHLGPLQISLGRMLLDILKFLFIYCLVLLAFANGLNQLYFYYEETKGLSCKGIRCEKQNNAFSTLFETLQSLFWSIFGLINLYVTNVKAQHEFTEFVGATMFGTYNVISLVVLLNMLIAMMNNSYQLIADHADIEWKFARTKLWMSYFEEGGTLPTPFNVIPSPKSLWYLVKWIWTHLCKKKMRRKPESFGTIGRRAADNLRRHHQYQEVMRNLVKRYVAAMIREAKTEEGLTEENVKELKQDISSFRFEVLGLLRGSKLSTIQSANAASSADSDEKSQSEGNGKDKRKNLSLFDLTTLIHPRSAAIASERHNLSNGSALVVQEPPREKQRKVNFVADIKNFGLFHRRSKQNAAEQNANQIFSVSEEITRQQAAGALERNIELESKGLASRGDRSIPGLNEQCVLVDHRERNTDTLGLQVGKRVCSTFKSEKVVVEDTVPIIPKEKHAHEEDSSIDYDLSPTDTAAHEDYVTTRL
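Assay system: HEK293 cells stably co-expressing mouse TRPC4beta and mu-opioid receptor / Timing: Fluo4 dye loading 45 min at room temperature, 110 s recording / Signal: Fluo4 calcium-sensitive dye fluorescence, kinetic, 1 Hz baseline / Read-out: integrated baseline-normalised fluorescence ratio, converted to per-well B score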
TRPC6 activator – activators of mouse TRPC6 channel; B-score at 10 µM; HEK293-TRPC6 membrane potential dye fluorescence; active compounds read high; actives 0.13% (n = 310,000); Q61143;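 active = B-score of the integrated fluorescence ratio above library mean plus 3 SD, and starting fluorescence ratio within library mean plus 5 SD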;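 also: higher score means more depolarization so channel activation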
TRPC4 inh – blocks the mouse TRPC4 cation channel; Q9QUQ5; HEK293 TRPC4beta/mu-opioid, DAMGO-evoked Fluo4 calcium flux; active compounds read low; B-score at 10 µM; actives 0.39% (n = 300,000); AID 2247;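 active = B-score over 3 SD under the library average, no early fluorescence shift, positive overall ratio signal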
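Test system – stable TRPC4beta/mu-opioid receptor HEK293 cells · Probe or stimulus – DAMGO, a submaximal dose followed by a maximal one · Dosing – one concentration per compound · Signal – Fluo4 calcium fluorescence by kinetic imaging, 5 s 1 Hz baseline · Evaluation – per-well B score of integrated baseline-normalized Fluo4 ratio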
TRPC4 potent – allosterically enhances the mouse TRPC4 cation channel; B-score at 10 µM; AID 2227; HEK293 TRPC4beta/mu-opioid, DAMGO EC20, Fluo-4 Ca2+ flux; active compounds read high; actives 0.42% (n = 310,000); Q9QUQ5;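 active = B-score of calcium response area above 5 SD of library B-scores, with initial fluorescence ratio within 5 SD of library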;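 also: B-score of integrated fluorescence ratio over time as area under calcium response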
The depositor's hits bear a star; i = inactive. Rows were chosen to be rich in hits. Some 2.3% of all compounds tested hit in one or more screens of this group.

SMILES	TRPC6 inh	TRPC4 act	TRPC6 activator	TRPC4 inh	TRPC4 potent
C=CCCCCCCCCC(=O)Nc1ncccn1	i	i	i	i	i
COc1ccc(CC(=O)Nc2cccc(S(=O)(=O)N3CCCCCC3)c2)cc1OC	i	i	i	i	i
Nc1cc(C(F)(F)F)ccc1Nc1ccccc1	i	i	i	-6*	i
COc1ccc(N2CCN(C3CCCCC3NS(=O)(=O)c3ccc(Cl)cc3)CC2)cc1 (configuration not stated)	i	i	i	i	15*
COc1ccc(/C=N/Nc2nc3ccccc3s2)cc1O	i	i	i	i	16*
NC(=O)NC(=O)COC(=O)/C=C/c1cccc(Br)c1	i	i	i	i	i
Brc1ccc(/C=N/Nc2ccc3ccccc3n2)cc1	i	i	i	i	i
Cc1cccc(NC(=S)NCC(c2ccccc2)N(C)C)c1 (configuration not stated)	i	231*	i	i	i
COC(=O)c1ccc(Nc2cc(C)nc3ccccc23)cc1	i	i	i	-6*	i
Cc1ccccc1C(=O)NC1CC(C)(C)NC(C)(C)C1	i	i	i	i	i
COC(=O)/C(=C\c1c(OC)cc(OC)cc1OC)C(=O)c1ccc2c(c1)OCO2	i	i	i	i	i
Cc1cc(Cl)c2oc(C(=O)N(C)Cc3nccn3C)c(C)c2c1	i	i	i	-7*	i
CCn1c(=S)sc2c(=O)n(CC(=O)Nc3ccc(C(C)=O)cc3)c(C)nc21	i	i	i	i	i
CCN1CCN(c2ccc(N3CCN(C(=O)c4ccc(Br)o4)CC3)nn2)CC1	i	i	i	i	i
COc1ccc(OC)c(Nc2c3c(nc4ccccc24)CCC3)c1	i	i	i	-5*	i
CN(C)c1ccc(C(CNC(=O)Cc2cccc3ccccc23)N(C)C)cc1 (configuration not stated)	i	77*	i	i	i
CCN1CCN(c2ccc(S(=O)(=O)N3CCCCC3)cc2NC(=O)c2cccc(C)c2[N+](=O)[O-])CC1	i	132*	i	i	i
CCN1CCN(c2nc3c(c(=O)[nH]c(=O)n3C)n2CCCc2ccccc2)CC1	i	i	i	i	i
CCn1c(NC2CCCCC2)nc2ccccc21	i	i	i	-6*	i
CC1(C)CC(=O)c2cnc(NC3CC3)nc2C1	i	i	i	i	i
CC(=O)Nc1ccc(S(=O)(=O)n2cnc(C)c2)cc1	i	i	i	i	i
COc1ccc(C(=O)NC(=S)NNC(=O)Cc2cccs2)cc1	i	49*	i	i	i
CC(=C/c1ccccc1)/C=N/n1c(-c2ccncc2)n[nH]c1=S	i	i	i	i	15*
CC(C)(C)[C@@H]1C=C(C(=O)NCc2ccccc2)O[C@H](OCc2ccc(CO)cc2)C1	i	i	i	i	13*
Clc1cccc(C[n+]2cc(-c3ccccc3)n3c2CCC3)c1	i	i	i	-6*	i
SMILES	TRPC6 inh	TRPC4 act	TRPC6 activator	TRPC4 inh	TRPC4 potent
CCN(CC(=O)Nc1ccc(C(=O)OC)cc1)C1CCCCC1	i	i	i	i	i
COc1ccc(C(=O)OC2CCCCC2CN(C)C)cc1 (configuration not stated)	i	i	i	i	i
COc1ccccc1C1(CCNC(C)c2cccs2)CCOC(C(C)C)C1 (configuration not stated)	i	77*	i	i	i
Cn1c(NCc2ccccc2Cl)nc2ccccc21	i	i	i	i	i
COc1cc(CNCc2cc(OC)c(OC)c(OC)c2)cc(OC)c1	i	i	i	i	i
CCOC(=O)C1(CCOc2ccccc2)CCN(Cc2cc(OC)ccc2OC)CC1	i	98*	i	i	i
O=C(Nc1c(C(=O)N2CCOCC2)cnn1-c1ccccc1)c1ccc(F)cc1	i	i	i	i	i
O=C(Cc1cccc2ccccc12)NCC(=O)Nc1ccccc1F	i	i	i	i	i
Cc1ccc(-c2nnn(CC(=O)N(CC(=O)NC3CCCCC3)c3cnc4ccccc4c3)n2)o1	i	i	i	i	i
O=C(c1ccc2c(c1)OCO2)C1CCCN(Cc2cc(F)ccc2-n2cccn2)C1 (configuration not stated)	i	i	i	-5*	i
CCN1CCN(C(=S)Nc2ccsc2C(=O)OC)CC1	i	57*	i	i	i
CN1CCc2c(C#N)c(N3CCCCC3)nc(NCc3ccccc3)c2C1	i	i	i	i	13*
CCOc1ccc(NS(=O)(=O)c2ccc(NC(=S)NC(=O)CC(C)C)cc2)cc1	i	i	i	i	22*
Cc1cc(C)nc(/N=C(\N)Nc2ccc(CC(=O)OC(C)C)cc2)n1	i	i	i	i	i
CN(Cc1ccccc1)Cc1c(O)ccc2ccccc12	i	i	i	i	i
CCNC(=S)N/N=C/c1cc(C)n(-c2ccc(Cl)cc2)c1C	i	i	i	i	22*
CCOC(=O)C1=C(COc2ccccc2)NC(=O)NC1c1ccc(Cl)cc1 (configuration not stated)	i	i	i	i	i
CC(C)(C)C(=O)NC(=S)NNC(=O)c1sc2ccccc2c1Cl	i	256*	i	i	i
CC(C)CC(N)C(=O)OCc1ccc([N+](=O)[O-])cc1 (configuration not stated)	i	i	i	i	i
COC(=O)[C@@]12CCCCN1[C@H](c1ccc(-c3cccc(Cl)c3)c(OC)c1)[C@H]1C(=O)N(C)C(=O)[C@H]12	i	i	i	i	25*
CN(C)CCOC(=O)C12CC3CC(CC(C3)C1)C2	i	i	i	i	i
COC1=C(Nc2ccccc2)C(=O)c2ccccc2C1=O	i	i	i	i	13*
O=C(c1cccc(NS(=O)(=O)c2ccc(F)c(F)c2)c1)N1CCN(Cc2ccccc2)CC1	i	81*	i	i	i
